Experimental data reported in ChEMBL document CHEMBL3351863, “Optimization of 2-phenyl-pyrimidine-4-carboxamides towards potent, orally bioavailable and selective P2Y(12) antagonists for inhibition of platelet aggregation” (Bioorg Med Chem Lett, 2014).
pIC50: −log10 of the molar value.

System: Liver microsome
Assay: Metabolic stability assay in human liver microsomes assessed as parent drug disappearance at 1 uM after 20 mins by HPLC and mass spectrometry method
Assay type: ADME
Conditions: not given; call rule not given here
In the case of CCOC(=O)N1CCN(C(=O)[C@H](CCC(=O)O)NC(=O)c2cc(NC(C)COC)nc(-c3ccccc3)n2)CC1 (stereo not given in full), the Stability was “Stable”.
In the case of CCOC(=O)N1CCN(C(=O)[C@H](CCC(=O)O)NC(=O)c2cc(NCCN(C)C)nc(-c3ccccc3)n2)CC1, the Stability was “Stable”.
In the case of CCCCOC(=O)N1CCN(C(=O)[C@H](CCC(=O)O)NC(=O)c2cc([C@H]3C[C@H]3COC)nc(-c3ccccc3)n2)CC1 (racemic), the Stability was “Stable”.
In the case of CCOC(=O)N1CCN(C(=O)[C@H](CCC(=O)O)NC(=O)c2cc(NS(=O)(=O)c3ccccc3)nc(-c3ccccc3)n2)CC1, the Stability was “Stable”.
For CCOC(=O)N1CCN(C(=O)[C@H](CCC(=O)O)NC(=O)c2cc(CN3CCOCC3)nc(-c3ccccc3)n2)CC1, the Stability was “Stable”.

Target: T1, Cytochrome P450 3A4 (Homo sapiens, UniProt P08684)
T1 sequence (P08684 whole entry): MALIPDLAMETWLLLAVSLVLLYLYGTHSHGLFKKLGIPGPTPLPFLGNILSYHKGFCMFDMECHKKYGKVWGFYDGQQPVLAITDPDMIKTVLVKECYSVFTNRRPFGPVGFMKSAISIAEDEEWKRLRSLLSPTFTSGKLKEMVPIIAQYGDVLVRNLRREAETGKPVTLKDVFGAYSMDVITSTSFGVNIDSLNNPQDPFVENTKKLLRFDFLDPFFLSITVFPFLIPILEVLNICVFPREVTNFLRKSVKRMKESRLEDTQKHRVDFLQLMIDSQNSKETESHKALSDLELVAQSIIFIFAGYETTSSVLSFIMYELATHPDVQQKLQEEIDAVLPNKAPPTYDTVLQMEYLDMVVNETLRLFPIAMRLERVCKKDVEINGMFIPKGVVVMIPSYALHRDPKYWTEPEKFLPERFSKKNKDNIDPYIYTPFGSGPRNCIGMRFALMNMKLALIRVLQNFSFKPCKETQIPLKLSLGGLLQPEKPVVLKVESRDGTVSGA
Assay: Inhibition of CYP3A4 in human liver microsomes assessed as reduction in testosterone 6beta-hydroxylation
Assay type: ADME
Conditions: not given
With CCOC(=O)N1CCN(C(=O)[C@H](CCC(=O)O)NC(=O)c2cc(NC(C)COC)nc(-c3ccccc3)n2)CC1 (stereo not given in full) the “inhibition (INH)” value was “Not Active”.
In the case of CCOC(=O)N1CCN(C(=O)[C@H](CCC(=O)O)NC(=O)c2cc(NCCN(C)C)nc(-c3ccccc3)n2)CC1, the “inhibition (INH)” value was “Not Active”.
With CCCCOC(=O)N1CCN(C(=O)[C@H](CCC(=O)O)NC(=O)c2cc([C@H]3C[C@H]3COC)nc(-c3ccccc3)n2)CC1 (racemic) the “inhibition (INH)” value was “Not Active”.
For CCOC(=O)N1CCN(C(=O)[C@H](CCC(=O)O)NC(=O)c2cc(NS(=O)(=O)c3ccccc3)nc(-c3ccccc3)n2)CC1, the “inhibition (INH)” value was “Not Active”.
With CCOC(=O)N1CCN(C(=O)[C@H](CCC(=O)O)NC(=O)c2cc(CN3CCOCC3)nc(-c3ccccc3)n2)CC1 the “inhibition (INH)” value was “Not Active”.

Target: T1, Cytochrome P450 3A4
Assay: Inhibition of CYP3A4 in human liver microsomes assessed as reduction in midazolam 1'-hydroxylation
Assay type: ADME
Conditions: not given
For CCOC(=O)N1CCN(C(=O)[C@H](CCC(=O)O)NC(=O)c2cc(NC(C)COC)nc(-c3ccccc3)n2)CC1 (stereo not given in full), the “inhibition (INH)” value was “Not Active”.
With CCOC(=O)N1CCN(C(=O)[C@H](CCC(=O)O)NC(=O)c2cc(NCCN(C)C)nc(-c3ccccc3)n2)CC1 the “inhibition (INH)” value was “Not Active”.
For CCCCOC(=O)N1CCN(C(=O)[C@H](CCC(=O)O)NC(=O)c2cc([C@H]3C[C@H]3COC)nc(-c3ccccc3)n2)CC1 (racemic), the “inhibition (INH)” value was “Not Active”.
With CCOC(=O)N1CCN(C(=O)[C@H](CCC(=O)O)NC(=O)c2cc(NS(=O)(=O)c3ccccc3)nc(-c3ccccc3)n2)CC1 the “inhibition (INH)” value was “Not Active”.
In the case of CCOC(=O)N1CCN(C(=O)[C@H](CCC(=O)O)NC(=O)c2cc(CN3CCOCC3)nc(-c3ccccc3)n2)CC1, the “inhibition (INH)” value was “Not Active”.

System: Platelet
Assay: Inhibition of ADP-induced platelet aggregation in human platelet rich plasma assessed as remaining activity at 500 nM by in-vitro light transmission aggregometry assay
Assay type: functional
Conditions: not given
In short: (§1)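 Light transmission aggregometry in human platelet-rich plasma; compound incubated, aggregation triggered with 3 µM ADP; remaining activity (RA) recorded at a single compound level (1000, 500 or 100 nM).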
Work on CCOC(=O)N1CCN(C(=O)[C@H](CCC(=O)O)NC(=O)c2cc(NC(C)COC)nc(-c3ccccc3)n2)CC1 (stereo not given in full) yielded an Activity of less than 30%.

Target: P2Y purinoceptor 12 (Homo sapiens, UniProt Q9H244)
Sequence (Q9H244 whole entry): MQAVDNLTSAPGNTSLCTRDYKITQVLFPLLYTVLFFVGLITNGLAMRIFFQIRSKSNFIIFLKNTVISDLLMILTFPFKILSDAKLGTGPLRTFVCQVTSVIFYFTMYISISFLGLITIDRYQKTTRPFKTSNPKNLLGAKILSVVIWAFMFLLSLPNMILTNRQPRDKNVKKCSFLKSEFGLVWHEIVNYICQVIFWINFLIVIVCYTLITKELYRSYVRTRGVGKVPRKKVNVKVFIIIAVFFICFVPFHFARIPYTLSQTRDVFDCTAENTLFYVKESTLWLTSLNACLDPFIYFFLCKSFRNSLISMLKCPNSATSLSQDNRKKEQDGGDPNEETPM
Assay: Displacement of [3H]-2-methyl-thio-adenosine 5'-diphosphate from human recombinant P2Y12 expressed in CHO cell membranes by scintillation counting method
Conditions: not given
In short: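 CHO cells expressing recombinant P2Y₁₂ receptors, incubated with tritium-labeled 2-methyl-thio-adenosine 5'-diphosphate plus test compound; IC₅₀ from displacement curves, each point in triplicate; reference compound run with every compound set, and set re-analyzed if its IC₅₀ fell outside pre-set 95% confidence interval.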
Compound CCOC(=O)N1CCN(C(=O)[C@H](CCC(=O)O)NC(=O)c2cc(NCCN(C)C)nc(-c3ccccc3)n2)CC1 has a pIC50 of 5.56.
CCCCOC(=O)N1CCN(C(=O)[C@H](CCC(=O)O)NC(=O)c2cc([C@H]3C[C@H]3COC)nc(-c3ccccc3)n2)CC1 (racemic) showed a pIC50 of 8.05.
For CCOC(=O)N1CCN(C(=O)[C@H](CCC(=O)O)NC(=O)c2cc(NS(=O)(=O)c3ccccc3)nc(-c3ccccc3)n2)CC1, the pIC50 was 6.58.
CCOC(=O)N1CCN(C(=O)[C@H](CCC(=O)O)NC(=O)c2cc(CN3CCOCC3)nc(-c3ccccc3)n2)CC1 showed a pIC50 of 6.37.

Target: Cytochrome P450 2C9 (Homo sapiens, UniProt P11712)
Sequence (P11712 whole entry): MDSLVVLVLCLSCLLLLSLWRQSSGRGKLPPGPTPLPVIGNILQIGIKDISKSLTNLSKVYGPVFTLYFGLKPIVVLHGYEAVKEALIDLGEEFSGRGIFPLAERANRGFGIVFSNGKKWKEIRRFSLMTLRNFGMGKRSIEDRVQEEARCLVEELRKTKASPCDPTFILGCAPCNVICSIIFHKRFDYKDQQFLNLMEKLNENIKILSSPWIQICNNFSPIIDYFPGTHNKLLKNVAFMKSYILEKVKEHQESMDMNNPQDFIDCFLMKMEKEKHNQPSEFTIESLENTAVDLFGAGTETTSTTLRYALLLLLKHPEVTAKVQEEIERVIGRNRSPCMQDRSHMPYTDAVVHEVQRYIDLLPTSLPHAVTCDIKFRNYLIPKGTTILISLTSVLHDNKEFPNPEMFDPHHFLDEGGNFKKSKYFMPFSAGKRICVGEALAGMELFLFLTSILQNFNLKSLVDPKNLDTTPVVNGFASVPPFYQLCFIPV
Assay: Inhibition of CYP2C9 in human liver microsomes assessed as reduction in diclofenac 4'-hydroxylation
Assay type: ADME
Conditions: not given
For CCOC(=O)N1CCN(C(=O)[C@H](CCC(=O)O)NC(=O)c2cc(NC(C)COC)nc(-c3ccccc3)n2)CC1 (stereo not given in full), the “inhibition (INH)” value was “Not Active”.
In the case of CCOC(=O)N1CCN(C(=O)[C@H](CCC(=O)O)NC(=O)c2cc(NCCN(C)C)nc(-c3ccccc3)n2)CC1, the “inhibition (INH)” value was “Not Active”.
With CCCCOC(=O)N1CCN(C(=O)[C@H](CCC(=O)O)NC(=O)c2cc([C@H]3C[C@H]3COC)nc(-c3ccccc3)n2)CC1 (racemic) the “inhibition (INH)” value was “Not Active”.
With CCOC(=O)N1CCN(C(=O)[C@H](CCC(=O)O)NC(=O)c2cc(NS(=O)(=O)c3ccccc3)nc(-c3ccccc3)n2)CC1 the “inhibition (INH)” value was “Not Active”.
For CCOC(=O)N1CCN(C(=O)[C@H](CCC(=O)O)NC(=O)c2cc(CN3CCOCC3)nc(-c3ccccc3)n2)CC1, the “inhibition (INH)” value was “Not Active”.

System: not listed separately
Assay: Solubility in neutral pH
Assay type: physicochemical
Conditions: not given
With CCOC(=O)N1CCN(C(=O)[C@H](CCC(=O)O)NC(=O)c2cc(NC(C)COC)nc(-c3ccccc3)n2)CC1 (stereo not given in full) the solubility was “soluble”.
For CCOC(=O)N1CCN(C(=O)[C@H](CCC(=O)O)NC(=O)c2cc(NCCN(C)C)nc(-c3ccccc3)n2)CC1, the solubility was “soluble”.
In the case of CCCCOC(=O)N1CCN(C(=O)[C@H](CCC(=O)O)NC(=O)c2cc([C@H]3C[C@H]3COC)nc(-c3ccccc3)n2)CC1 (racemic), the solubility was “soluble”.
With CCOC(=O)N1CCN(C(=O)[C@H](CCC(=O)O)NC(=O)c2cc(NS(=O)(=O)c3ccccc3)nc(-c3ccccc3)n2)CC1 the solubility was “soluble”.
With CCOC(=O)N1CCN(C(=O)[C@H](CCC(=O)O)NC(=O)c2cc(CN3CCOCC3)nc(-c3ccccc3)n2)CC1 the solubility was “soluble”.

System: Platelet
Assay: Inhibition of ADP-induced platelet aggregation in human platelet rich plasma by in-vitro light transmission aggregometry assay
Assay type: functional
Conditions: Homo sapiens, Platelet, Plasma
In short: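 Human platelet-rich plasma incubated with compound, aggregation induced by 3 µM ADP and read by light transmission aggregometry; IC₅₀ derived from concentration–response curve.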
With CCOC(=O)N1CCN(C(=O)[C@H](CCC(=O)O)NC(=O)c2cc(NC(C)COC)nc(-c3ccccc3)n2)CC1 (stereo not given in full) the pIC50 was 6.86.
With CCCCOC(=O)N1CCN(C(=O)[C@H](CCC(=O)O)NC(=O)c2cc([C@H]3C[C@H]3COC)nc(-c3ccccc3)n2)CC1 (racemic) the pIC50 was 6.54.

Target: Voltage-gated inwardly rectifying potassium channel KCNH2 (Homo sapiens, UniProt Q12809)
Sequence (Q12809 whole entry): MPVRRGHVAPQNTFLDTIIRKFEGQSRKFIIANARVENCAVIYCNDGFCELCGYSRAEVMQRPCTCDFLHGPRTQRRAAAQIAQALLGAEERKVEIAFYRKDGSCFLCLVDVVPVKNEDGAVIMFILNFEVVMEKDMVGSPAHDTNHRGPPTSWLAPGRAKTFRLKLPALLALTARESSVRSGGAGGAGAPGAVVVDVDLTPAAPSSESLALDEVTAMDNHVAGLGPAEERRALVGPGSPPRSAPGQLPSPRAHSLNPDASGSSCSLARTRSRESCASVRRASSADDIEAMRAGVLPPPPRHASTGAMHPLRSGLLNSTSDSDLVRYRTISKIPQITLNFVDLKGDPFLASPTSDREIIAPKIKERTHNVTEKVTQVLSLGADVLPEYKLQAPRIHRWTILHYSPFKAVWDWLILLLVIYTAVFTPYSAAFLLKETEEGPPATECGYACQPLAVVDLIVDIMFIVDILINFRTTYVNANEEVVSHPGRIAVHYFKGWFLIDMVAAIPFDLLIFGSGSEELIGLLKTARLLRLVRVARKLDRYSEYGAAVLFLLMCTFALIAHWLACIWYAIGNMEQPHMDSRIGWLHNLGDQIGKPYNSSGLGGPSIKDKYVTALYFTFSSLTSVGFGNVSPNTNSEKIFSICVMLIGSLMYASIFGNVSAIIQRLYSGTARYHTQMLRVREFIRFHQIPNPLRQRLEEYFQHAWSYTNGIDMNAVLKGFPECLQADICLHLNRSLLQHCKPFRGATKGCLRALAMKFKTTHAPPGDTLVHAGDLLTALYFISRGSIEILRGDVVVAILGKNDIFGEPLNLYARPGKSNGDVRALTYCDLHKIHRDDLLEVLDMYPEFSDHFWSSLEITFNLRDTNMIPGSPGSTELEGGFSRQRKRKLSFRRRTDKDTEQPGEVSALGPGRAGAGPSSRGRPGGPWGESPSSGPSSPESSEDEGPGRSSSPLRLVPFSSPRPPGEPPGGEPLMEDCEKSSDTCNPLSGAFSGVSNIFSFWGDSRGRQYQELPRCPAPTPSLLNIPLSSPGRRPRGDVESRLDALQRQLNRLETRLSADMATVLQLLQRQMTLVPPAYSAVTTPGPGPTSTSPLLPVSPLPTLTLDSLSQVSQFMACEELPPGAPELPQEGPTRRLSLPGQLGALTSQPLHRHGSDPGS
Assay: Inhibition of human ERG expressed in HEK cells by patch-clamp assay
Assay type: cell-based
Conditions: hek293
For CCOC(=O)N1CCN(C(=O)[C@H](CCC(=O)O)NC(=O)c2cc(NC(C)COC)nc(-c3ccccc3)n2)CC1 (stereo not given in full), the “inhibition (INH)” value was “Not Active”.
For CCOC(=O)N1CCN(C(=O)[C@H](CCC(=O)O)NC(=O)c2cc(NCCN(C)C)nc(-c3ccccc3)n2)CC1, the “inhibition (INH)” value was “Not Active”.
For CCCCOC(=O)N1CCN(C(=O)[C@H](CCC(=O)O)NC(=O)c2cc([C@H]3C[C@H]3COC)nc(-c3ccccc3)n2)CC1 (racemic), the “inhibition (INH)” value was “Not Active”.
With CCOC(=O)N1CCN(C(=O)[C@H](CCC(=O)O)NC(=O)c2cc(NS(=O)(=O)c3ccccc3)nc(-c3ccccc3)n2)CC1 the “inhibition (INH)” value was “Not Active”.
With CCOC(=O)N1CCN(C(=O)[C@H](CCC(=O)O)NC(=O)c2cc(CN3CCOCC3)nc(-c3ccccc3)n2)CC1 the “inhibition (INH)” value was “Not Active”.

System: not listed separately
Assay: Solubility in basic pH
Assay type: physicochemical
Conditions: not given
In the case of CCOC(=O)N1CCN(C(=O)[C@H](CCC(=O)O)NC(=O)c2cc(NC(C)COC)nc(-c3ccccc3)n2)CC1 (stereo not given in full), the solubility was “soluble”.
For CCOC(=O)N1CCN(C(=O)[C@H](CCC(=O)O)NC(=O)c2cc(NCCN(C)C)nc(-c3ccccc3)n2)CC1, the solubility was “soluble”.
With CCCCOC(=O)N1CCN(C(=O)[C@H](CCC(=O)O)NC(=O)c2cc([C@H]3C[C@H]3COC)nc(-c3ccccc3)n2)CC1 (racemic) the solubility was “soluble”.
For CCOC(=O)N1CCN(C(=O)[C@H](CCC(=O)O)NC(=O)c2cc(NS(=O)(=O)c3ccccc3)nc(-c3ccccc3)n2)CC1, the solubility was “soluble”.
In the case of CCOC(=O)N1CCN(C(=O)[C@H](CCC(=O)O)NC(=O)c2cc(CN3CCOCC3)nc(-c3ccccc3)n2)CC1, the solubility was “soluble”.

Target: Cytochrome P450 2D6 (Homo sapiens, UniProt P10635)
Sequence (P10635 whole entry): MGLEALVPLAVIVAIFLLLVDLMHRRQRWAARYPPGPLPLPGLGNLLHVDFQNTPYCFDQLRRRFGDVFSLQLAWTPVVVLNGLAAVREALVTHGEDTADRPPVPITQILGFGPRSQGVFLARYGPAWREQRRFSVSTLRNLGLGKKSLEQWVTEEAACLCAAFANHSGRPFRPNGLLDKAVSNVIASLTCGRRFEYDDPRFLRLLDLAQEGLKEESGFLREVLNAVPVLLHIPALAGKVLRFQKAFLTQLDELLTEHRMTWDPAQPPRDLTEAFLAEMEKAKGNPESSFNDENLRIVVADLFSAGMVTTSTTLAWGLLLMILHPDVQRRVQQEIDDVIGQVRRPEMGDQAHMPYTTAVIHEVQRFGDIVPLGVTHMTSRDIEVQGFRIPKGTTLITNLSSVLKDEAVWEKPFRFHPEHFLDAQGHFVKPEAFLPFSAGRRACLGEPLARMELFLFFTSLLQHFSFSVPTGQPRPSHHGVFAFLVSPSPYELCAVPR
Assay: Inhibition of CYP2D6 in human liver microsomes assessed as reduction in dextromethorphan-O demethylation
Assay type: ADME
Conditions: not given
With CCOC(=O)N1CCN(C(=O)[C@H](CCC(=O)O)NC(=O)c2cc(NC(C)COC)nc(-c3ccccc3)n2)CC1 (stereo not given in full) the “inhibition (INH)” value was “Not Active”.
With CCOC(=O)N1CCN(C(=O)[C@H](CCC(=O)O)NC(=O)c2cc(NCCN(C)C)nc(-c3ccccc3)n2)CC1 the “inhibition (INH)” value was “Not Active”.
For CCCCOC(=O)N1CCN(C(=O)[C@H](CCC(=O)O)NC(=O)c2cc([C@H]3C[C@H]3COC)nc(-c3ccccc3)n2)CC1 (racemic), the “inhibition (INH)” value was “Not Active”.
For CCOC(=O)N1CCN(C(=O)[C@H](CCC(=O)O)NC(=O)c2cc(NS(=O)(=O)c3ccccc3)nc(-c3ccccc3)n2)CC1, the “inhibition (INH)” value was “Not Active”.
In the case of CCOC(=O)N1CCN(C(=O)[C@H](CCC(=O)O)NC(=O)c2cc(CN3CCOCC3)nc(-c3ccccc3)n2)CC1, the “inhibition (INH)” value was “Not Active”.

System: Platelet
Assay: Inhibition of ADP-induced platelet aggregation in human platelet rich plasma assessed as remaining activity at 100 nM by in-vitro light transmission aggregometry assay
Assay type: functional
Conditions: not given
In short: as §1
In the case of CCOC(=O)N1CCN(C(=O)[C@H](CCC(=O)O)NC(=O)c2cc(NC(C)COC)nc(-c3ccccc3)n2)CC1 (stereo not given in full), the Activity was less than 70%.

System: Liver microsome
Assay: Metabolic stability assay in rat liver microsomes assessed as parent drug disappearance at 1 uM after 20 mins by HPLC and mass spectrometry method
Assay type: ADME
Conditions: not given
For CCOC(=O)N1CCN(C(=O)[C@H](CCC(=O)O)NC(=O)c2cc(NC(C)COC)nc(-c3ccccc3)n2)CC1 (stereo not given in full), the Stability was “Stable”.
For CCOC(=O)N1CCN(C(=O)[C@H](CCC(=O)O)NC(=O)c2cc(NCCN(C)C)nc(-c3ccccc3)n2)CC1, the Stability was “Stable”.
In the case of CCCCOC(=O)N1CCN(C(=O)[C@H](CCC(=O)O)NC(=O)c2cc([C@H]3C[C@H]3COC)nc(-c3ccccc3)n2)CC1 (racemic), the Stability was “Stable”.
For CCOC(=O)N1CCN(C(=O)[C@H](CCC(=O)O)NC(=O)c2cc(NS(=O)(=O)c3ccccc3)nc(-c3ccccc3)n2)CC1, the Stability was “Stable”.
In the case of CCOC(=O)N1CCN(C(=O)[C@H](CCC(=O)O)NC(=O)c2cc(CN3CCOCC3)nc(-c3ccccc3)n2)CC1, the Stability was “Stable”.

System: not listed separately
Assay: Potency shift, ratio of IC50 for inhibition of ADP-induced platelet aggregation in human platelet rich plasma to IC50 for displacement of [3H]-2-methyl-thio-adenosine 5'-diphosphate from human recombinant P2Y12 expressed in CHO cell membranes
Conditions: not given
With CCOC(=O)N1CCN(C(=O)[C@H](CCC(=O)O)NC(=O)c2cc(NC(C)COC)nc(-c3ccccc3)n2)CC1 (stereo not given in full) the “Ratio IC50” value was 1.4.
With CCCCOC(=O)N1CCN(C(=O)[C@H](CCC(=O)O)NC(=O)c2cc([C@H]3C[C@H]3COC)nc(-c3ccccc3)n2)CC1 (racemic) the “Ratio IC50” value was 32.
